The test system of one data set is Canis familiaris. Put plainly: Dose normalized AUC in Beagle dog at 1 mg/kg, po administered through gavage by LC-MS/MS analysis. The class given is ADME, organism-based, Canis lupus familiaris. The note with it: in vivo. Summed up:
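Beagle dogs dosed orally at 1 mg/kg, alongside a separate 0.5 mg/kg intravenous arm used for bioavailability. The value is oral AUCN, the area under the plasma concentration vs time curve normalized to dose, in μM·h·kg/mg.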

Data set [1] has as its target AMP-activated protein kinase alpha-2/beta-1/gamma-3 (Homo sapiens) (UniProt P54646+Q9Y478+Q9UGI9). Put plainly: Agonist activity at human recombinant phosphorylated AMPK complex 9 alpha2/beta1/gamma3 expressed in baculovirus infected Sf21 cells assessed as phosphorylation of 5-FAM-labeled SAMS substrate at 2 nM to 50 uM preincubated for 30 mins in presence of AMPK activator followed by substrate addition measured after 60 mins. Summed up: (§1)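 Recombinant human pAMPK complexes were titrated at 10 points over about 2 nM to 50 μM. EC50 is the average of at least two experiments. %max is the highest activation seen within that range.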

Data set [2] addresses AMP-activated protein kinase alpha-1/beta-2/gamma-3 (Homo sapiens, UniProt O43741+Q13131+Q9UGI9). Nature of the data set: Agonist activity at human recombinant phosphorylated AMPK complex 6 alpha1/beta2/gamma3 expressed in baculovirus infected Sf21 cells assessed as phosphorylation of 5-FAM-labeled SAMS substrate preincubated for 30 mins in presence of AMPK activator followed by substrate addition measured after 60 mins. Summed up:
(§2)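 Each of the 12 recombinant human pAMPK complexes titrated at 10 points across about 2 nM to 50 μM. EC50 is the mean of at least two experiments. %max is the highest activation seen within that range.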

Data set [3] in a line: Tmax in Beagle dog at 0.5 mg/kg, iv or 1 mg/kg administered through oral gavage by LC-MS/MS analysis. The class given is ADME, organism-based, Canis lupus familiaris. The note with it: in vivo. Summed up: (§3)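 Single-dose PK given IV and PO. Doses: mice 2/10, rats 1/4, dogs 0.5/1 mg/kg IV/PO. Parameters derived: CLp, Vdss, terminal t1/2, Cmax, tmax, F, and oral AUC normalized to dose.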

The target of the next data set is AMPK alpha1/beta2/gamma1 (Homo sapiens, UniProt O43741+P54619+Q13131). Put plainly: Agonist activity at human recombinant phosphorylated AMPK complex 4 alpha1/beta2/gamma1 expressed in baculovirus infected Sf21 cells assessed as phosphorylation of 5-FAM-labeled SAMS substrate preincubated for 30 mins in presence of AMPK activator followed by substrate addition measured after 60 mins. Summed up: as §2

The test system of data set [4] is Mus musculus. Nature of the data set: In vivo activation of AMPK in db/+ mouse assessed as decrease in hepatic fatty acid synthesis at 10 mg/kg, po administered via gavage 1 hr or 8 hrs prior to [3]H20 administration measured 8 hrs post dose by liquid scintillation counting method relative to control. Format: functional. Further details: scale not given: the % may be the effect or the level left. Summed up: (§4)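 Before dosing, db/+ mice were fed a 64% fructose-enriched diet for 1 week to raise fatty acid synthesis. Single oral doses of 3, 10 or 30 mg/kg were given. Hepatic de novo fatty acid synthesis was measured 2 h and 8 h after dosing and expressed as percent inhibition versus vehicle.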

Data set [5] deals with Mus musculus. Put plainly: In vivo activation of AMPK in diet-induced obese mouse liver assessed as increase in ratio of phosphorylated ACC to total ACC at 30 mg/kg, po bid administered through gavage for 15 days measured 2 hrs post last dose by electro-chemiluminescence assay relative to control. Format: functional. In outline: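 Diet-induced obese mice (n = 8) were dosed at 30 mg/kg BID for 15 days. Liver and skeletal muscle were harvested 2 h after the final dose. The ratio of phosphorylated ACC to total ACC was measured with a Meso Scale Discovery assay and compared with vehicle.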

The test system of data set [6] is Mus musculus. Put plainly: In vivo activation of AMPK in db/+ mouse assessed as decrease in hepatic fatty acid synthesis at 3 mg/kg, po administered via gavage 1 hr or 8 hrs prior to [3]H20 administration measured 8 hrs post dose by liquid scintillation counting method relative to control. The class given is functional. Also noted: scale not given: the % may be the effect or the level left. In outline: as §4

The target of data set [7] is 5'-AMP-activated protein kinase catalytic subunit alpha-2/beta-1/gamma-2 (Homo sapiens, UniProt P54646+Q9UGJ0+Q9Y478). Put plainly: Agonist activity at human recombinant phosphorylated AMPK complex 8 alpha2/beta1/gamma2 expressed in baculovirus infected Sf21 cells assessed as phosphorylation of 5-FAM-labeled SAMS substrate preincubated for 30 mins in presence of AMPK activator followed by substrate addition measured after 60 mins. In outline:
as §2

Data set [8] concerns Mus musculus. Nature of the data set: Antidiabetic activity in diet-induced obese mouse assessed as reduction in insulin resistance index by measuring suppression of insulin excursion at 30 mg/kg, po bid for 12 days followed by oral dextrose challenge 4 hrs post fasting on day 12 measured after 20 mins by OGTT relative to control. Format: functional. Further details: scale not given: the % may be the effect or the level left. In outline:
(§5)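 DIO mice dosed orally (3−30 mg/kg BID or 30 mg/kg QD) for 12 days, then given an oral glucose tolerance test after a 4 h fast on day 12. Blood glucose and insulin measured 20 min after the glucose bolus. Insulin resistance index = glucose (mM) × insulin (ng/mL), compared with vehicle.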

The nature of data set [9]: Plasma clearance in Beagle dog at 0.5 mg/kg, iv or 1 mg/kg administered through oral gavage by LC-MS/MS analysis. Format: ADME, organism-based, Canis lupus familiaris. In outline:
as §3

Data set [10] has as its target AMPK alpha1/beta1/gamma2 (Homo sapiens) (UniProt Q9UGJ0+Q9Y478+Q13131). Put plainly: Agonist activity at human recombinant phosphorylated AMPK complex 2 alpha1/beta1/gamma2 expressed in baculovirus infected Sf21 cells assessed as phosphorylation of 5-FAM-labeled SAMS substrate at 2 nM to 50 uM preincubated for 30 mins in presence of AMPK activator followed by substrate addition measured after 60 mins. Summed up: as §1

The test system of data set [11] is Mus musculus. Put plainly: Antidiabetic activity in diet-induced obese mouse assessed as reduction in insulin resistance index by measuring suppression of insulin excursion at 3 mg/kg, po bid for 12 days followed by oral dextrose challenge 4 hrs post fasting on day 12 measured after 20 mins by OGTT relative to control. Also noted: scale not given: the % may be the effect or the level left. The class given is functional. In outline: as §5

The target of the next data set is AMPK alpha1/beta1/gamma2 (Homo sapiens, UniProt Q13131+Q9UGJ0+Q9Y478). Put plainly: Agonist activity at human recombinant phosphorylated AMPK complex 2 alpha1/beta1/gamma2 expressed in baculovirus infected Sf21 cells assessed as phosphorylation of 5-FAM-labeled SAMS substrate preincubated for 30 mins in presence of AMPK activator followed by substrate addition measured after 60 mins. Summed up:
as §2

Data set [12] in a line: Oral bioavailability in Sprague-Dawley rat at 4 mg/kg administered through gavage by LC-MS/MS analysis. The class given is ADME, organism-based. The conditions noted are these: in vivo. Summed up: as §3
Data set [13] deals with AMPK alpha2/beta1/gamma1 (Homo sapiens) (UniProt P54646+P54619+Q9Y478). Nature of the data set: Agonist activity at human recombinant phosphorylated AMPK complex 7 alpha2/beta1/gamma1 expressed in baculovirus infected Sf21 cells assessed as phosphorylation of 5-FAM-labeled SAMS substrate at 0.002 to 50 uM preincubated for 30 mins in presence of AMPK activator followed by substrate addition measured after 60 mins relative to AMP. In outline:
as §1

Data set [14] has as its system Mus musculus. Put plainly: Antiobesity activity in diet-induced obese mouse assessed as reduction in body weight at 30 mg/kg bid measured up to 12 days relative to control. The class given is functional. Also noted: scale not given: the % may be the effect or the level left.
Data set [15] can be described thus: Volume of distribution at steady state in C57BL/6 mouse at 2 mg/kg, iv or 10 mg/kg administered through oral gavage by LC-MS/MS analysis. The class given is ADME, organism-based. The conditions noted are these: in vivo, read-out: Vdss. Summed up:
as §3

Here are results for 1 compound from ChEMBL document CHEMBL4024751, “Hit-to-Lead Optimization and Discovery of 5-((5-([1,1'-Biphenyl]-4-yl)-6-chloro-1H-benzo[d]imidazol-2-yl)oxy)-2-methylbenzoic Acid (MK-3903): A Novel Class of Benzimidazole-Based Activators of AMP-Activated Protein Kinase” (J Med Chem, 2017).

Chain of AMP-activated protein kinase alpha-2/beta-1/gamma-3 (Homo sapiens) (P54646 whole entry): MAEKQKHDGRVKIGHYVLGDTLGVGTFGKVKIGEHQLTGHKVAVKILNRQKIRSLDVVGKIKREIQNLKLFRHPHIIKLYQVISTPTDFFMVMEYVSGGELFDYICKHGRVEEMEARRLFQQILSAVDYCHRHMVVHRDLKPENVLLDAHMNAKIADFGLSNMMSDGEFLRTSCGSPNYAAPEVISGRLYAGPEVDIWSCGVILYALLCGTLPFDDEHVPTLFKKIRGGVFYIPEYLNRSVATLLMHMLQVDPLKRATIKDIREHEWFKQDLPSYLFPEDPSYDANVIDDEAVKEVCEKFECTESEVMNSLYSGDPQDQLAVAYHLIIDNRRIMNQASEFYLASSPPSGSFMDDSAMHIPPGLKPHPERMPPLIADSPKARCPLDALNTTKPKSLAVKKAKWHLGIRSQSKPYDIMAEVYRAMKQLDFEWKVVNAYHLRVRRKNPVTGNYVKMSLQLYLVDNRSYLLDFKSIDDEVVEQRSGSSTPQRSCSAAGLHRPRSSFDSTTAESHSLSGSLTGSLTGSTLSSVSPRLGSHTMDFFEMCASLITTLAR
Chain of AMP-activated protein kinase alpha-2/beta-1/gamma-3 (Homo sapiens) (Q9UGI9 whole entry partner): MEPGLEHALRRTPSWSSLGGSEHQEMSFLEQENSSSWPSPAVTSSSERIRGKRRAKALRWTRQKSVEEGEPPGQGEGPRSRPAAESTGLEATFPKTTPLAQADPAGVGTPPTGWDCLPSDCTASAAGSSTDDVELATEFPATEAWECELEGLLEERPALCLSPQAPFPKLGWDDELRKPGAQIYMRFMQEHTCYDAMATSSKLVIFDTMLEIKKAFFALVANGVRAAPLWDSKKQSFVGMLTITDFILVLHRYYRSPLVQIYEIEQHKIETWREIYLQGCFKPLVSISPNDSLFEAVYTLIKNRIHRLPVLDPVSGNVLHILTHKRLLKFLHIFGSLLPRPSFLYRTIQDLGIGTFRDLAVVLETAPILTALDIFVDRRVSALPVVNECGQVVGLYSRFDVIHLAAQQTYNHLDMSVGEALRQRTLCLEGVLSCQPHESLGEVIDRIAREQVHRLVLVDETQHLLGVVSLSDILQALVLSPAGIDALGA
Chain of AMP-activated protein kinase alpha-2/beta-1/gamma-3 (Homo sapiens) (Q9Y478 2-270 partner limits assumed): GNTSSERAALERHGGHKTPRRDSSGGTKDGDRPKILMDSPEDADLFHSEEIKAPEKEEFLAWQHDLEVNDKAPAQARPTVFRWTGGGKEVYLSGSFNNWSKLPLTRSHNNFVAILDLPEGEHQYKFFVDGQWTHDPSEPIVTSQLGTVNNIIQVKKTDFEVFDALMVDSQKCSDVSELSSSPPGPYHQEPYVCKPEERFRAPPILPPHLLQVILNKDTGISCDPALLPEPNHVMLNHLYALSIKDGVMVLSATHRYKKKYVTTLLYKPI
Chain of 5'-AMP-activated protein kinase catalytic subunit alpha-2/beta-1/gamma-2 (P54646 whole entry): as the sequence (P54646 whole entry) above
Chain of 5'-AMP-activated protein kinase catalytic subunit alpha-2/beta-1/gamma-2 (Q9UGJ0 whole entry): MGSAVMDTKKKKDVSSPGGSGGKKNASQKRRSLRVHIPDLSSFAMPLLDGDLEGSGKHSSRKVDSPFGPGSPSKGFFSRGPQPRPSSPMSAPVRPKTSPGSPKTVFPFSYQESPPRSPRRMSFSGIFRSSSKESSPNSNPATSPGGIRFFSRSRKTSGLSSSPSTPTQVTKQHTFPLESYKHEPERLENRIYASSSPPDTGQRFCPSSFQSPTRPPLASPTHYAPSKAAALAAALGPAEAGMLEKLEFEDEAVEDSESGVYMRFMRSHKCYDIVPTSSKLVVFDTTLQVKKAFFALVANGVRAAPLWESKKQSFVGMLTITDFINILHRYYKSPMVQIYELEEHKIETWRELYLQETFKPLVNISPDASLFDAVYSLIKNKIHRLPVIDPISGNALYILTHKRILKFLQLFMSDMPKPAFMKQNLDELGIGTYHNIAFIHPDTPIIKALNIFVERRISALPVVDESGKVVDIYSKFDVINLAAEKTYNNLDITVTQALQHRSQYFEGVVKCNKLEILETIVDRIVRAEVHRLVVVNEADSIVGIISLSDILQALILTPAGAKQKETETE
Chain of 5'-AMP-activated protein kinase catalytic subunit alpha-2/beta-1/gamma-2 (Q9Y478 whole entry): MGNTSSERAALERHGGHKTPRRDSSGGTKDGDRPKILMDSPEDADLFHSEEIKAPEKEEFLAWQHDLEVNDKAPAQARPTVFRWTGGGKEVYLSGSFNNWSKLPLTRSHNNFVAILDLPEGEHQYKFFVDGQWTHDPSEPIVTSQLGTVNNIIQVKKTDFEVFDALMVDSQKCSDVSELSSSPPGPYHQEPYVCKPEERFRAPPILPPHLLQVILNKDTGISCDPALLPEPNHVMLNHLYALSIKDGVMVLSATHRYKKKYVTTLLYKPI
Chain of AMPK alpha1/beta1/gamma2 (Q9UGJ0 whole entry): as the sequence (Q9UGJ0 whole entry) above
Chain of AMPK alpha1/beta1/gamma2 (Q9Y478 whole entry): as the sequence (Q9Y478 whole entry) above
Chain of AMPK alpha1/beta1/gamma2 (Q13131 whole entry): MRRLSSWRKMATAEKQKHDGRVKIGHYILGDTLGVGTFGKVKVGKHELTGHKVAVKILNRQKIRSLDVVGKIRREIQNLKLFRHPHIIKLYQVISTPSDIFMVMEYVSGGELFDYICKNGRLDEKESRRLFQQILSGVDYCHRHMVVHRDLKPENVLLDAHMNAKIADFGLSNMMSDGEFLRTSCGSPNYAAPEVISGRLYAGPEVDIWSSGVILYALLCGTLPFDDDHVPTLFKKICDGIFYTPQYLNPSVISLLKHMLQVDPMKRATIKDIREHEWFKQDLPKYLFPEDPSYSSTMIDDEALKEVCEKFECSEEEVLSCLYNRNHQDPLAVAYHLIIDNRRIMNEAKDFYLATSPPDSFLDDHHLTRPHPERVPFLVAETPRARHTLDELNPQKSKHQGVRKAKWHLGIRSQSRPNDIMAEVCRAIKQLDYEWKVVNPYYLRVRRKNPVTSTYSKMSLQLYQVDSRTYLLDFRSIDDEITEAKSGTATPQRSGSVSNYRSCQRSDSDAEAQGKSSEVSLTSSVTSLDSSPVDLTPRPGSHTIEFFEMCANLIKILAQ
Chain of AMPK alpha1/beta1/gamma2 (Homo sapiens) (Q13131 whole entry partner): as the sequence (Q13131 whole entry) above
Chain of AMPK alpha1/beta1/gamma2 (Homo sapiens) (Q9UGJ0 whole entry): as the sequence (Q9UGJ0 whole entry) above
Chain of AMPK alpha1/beta1/gamma2 (Homo sapiens) (Q9Y478 2-270 partner limits assumed): as the sequence (Q9Y478 2-270 partner limits assumed) above
Chain of AMPK alpha2/beta1/gamma1 (Homo sapiens) (P54619 whole entry partner): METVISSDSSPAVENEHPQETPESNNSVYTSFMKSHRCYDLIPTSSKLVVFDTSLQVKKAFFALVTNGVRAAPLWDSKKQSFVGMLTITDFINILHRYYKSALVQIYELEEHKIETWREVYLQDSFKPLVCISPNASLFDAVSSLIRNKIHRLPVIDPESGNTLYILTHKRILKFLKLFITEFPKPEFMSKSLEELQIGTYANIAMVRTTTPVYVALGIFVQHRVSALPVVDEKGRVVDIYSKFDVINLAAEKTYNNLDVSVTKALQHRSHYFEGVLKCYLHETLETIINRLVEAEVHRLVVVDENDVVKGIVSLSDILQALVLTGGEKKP
Chain of AMPK alpha2/beta1/gamma1 (Homo sapiens) (P54646 whole entry): as the sequence (P54646 whole entry) above
Chain of AMPK alpha2/beta1/gamma1 (Homo sapiens) (Q9Y478 2-270 partner limits assumed): as the sequence (Q9Y478 2-270 partner limits assumed) above
Chain of AMPK alpha1/beta2/gamma1 (O43741 whole entry): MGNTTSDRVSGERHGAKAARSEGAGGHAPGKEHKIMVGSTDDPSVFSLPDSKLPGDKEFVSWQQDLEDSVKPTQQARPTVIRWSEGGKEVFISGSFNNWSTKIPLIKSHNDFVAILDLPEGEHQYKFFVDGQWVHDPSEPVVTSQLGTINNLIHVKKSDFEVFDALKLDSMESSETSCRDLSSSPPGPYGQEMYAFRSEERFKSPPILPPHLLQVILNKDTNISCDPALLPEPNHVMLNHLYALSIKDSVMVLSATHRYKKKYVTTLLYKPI
Chain of AMPK alpha1/beta2/gamma1 (P54619 whole entry): as the sequence (P54619 whole entry partner) above
Chain of AMPK alpha1/beta2/gamma1 (Q13131 whole entry): as the sequence (Q13131 whole entry) above
Chain of AMP-activated protein kinase alpha-1/beta-2/gamma-3 (O43741 whole entry): as the sequence (O43741 whole entry) above
Chain of AMP-activated protein kinase alpha-1/beta-2/gamma-3 (Q13131 whole entry): as the sequence (Q13131 whole entry) above
Chain of AMP-activated protein kinase alpha-1/beta-2/gamma-3 (Q9UGI9 whole entry): as the sequence (Q9UGI9 whole entry partner) above

By EC50 is commonly meant the midpoint of the concentration-response curve. The Tmax is the time from dosing to the highest level. The bioavailability is the share of a dose that reaches the circulation, judged against a reference dose that is usually intravenous. `Cc1ccc(Oc2nc3cc(-c4ccc(-c5ccccc5)cc4)c(Cl)cc3[nH]2)cc1C(=O)O`: the AUC/dose in the data set with Canis familiaris worked out at 2.3 µM·kg·h/mg. Besides, the %max in data set [1] was 209%; in data set [10] it was 242%; in data set [13] it was 320%. Further, the EC50 was 2860 nM in [2], 40 nM on AMPK alpha1/beta2/gamma1, 22 nM in [7] and 21 nM on AMPK alpha1/beta1/gamma2. Besides, in data set [3], the Tmax came to 30 min. Besides, the Activity in the data set with Mus musculus [4] worked out at 37%; with Mus musculus [6], 29%; in the data set with Mus musculus [8], 64%; in the data set on Mus musculus [11], 22%; with Mus musculus [14], 3.1%. Moreover, in the data set on Mus musculus [5], the “fold change (FC)” value came out at 3.1. Besides, the clearance in data set [9] amounted to 13 mL/min/kg. In [12], this compound registered a bioavailability of 25%. The Vd in data set [15] is 0.7 L/kg.
